According to ChEMBL document CHEMBL1159084, “Synthesis and structure-activity relationship of 1,2,4-triazole-containing diarylpyrazolyl carboxamide as CB1 cannabinoid receptor-ligand” (Bioorg Med Chem, 2010):

Columns and labels:
Cannabinoid receptor 1 [1] = molecular target: Cannabinoid receptor 1 (Rattus norvegicus, UniProt P20272); experiment: Displacement of [3H]CP-55940 from CB1 receptor in Sprague-Dawley rat cerebellar membrane; parameters: species or system Cerebellum
Procedure, shortened: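 Membranes came from cerebella of male Sprague Dawley rats (200–300 g), homogenized in TME buffer (50 mM Tris–HCl, 1 mM EDTA, 3 mM MgCl2, pH 7.4) and spun at 48,000g for 30 min at 4 °C. They were incubated 1 h at 30 °C in TME with 0.5% fatty-acid-free BSA, then filtered on PEI-soaked GF/B, washed and counted by scintillation. IC50 values are from single determinations.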

Cannabinoid receptor 2 = Cannabinoid receptor 2 (Homo sapiens, UniProt P34972); experiment: Displacement of [3H]WIN-55212-2 from human recombinant CB2 receptor expressed in CHO-K1 cell membrane; format: cell membranes
Procedure, shortened: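 CB2 membranes were from CHO K-1 cells transfected with human CB2, prepared in TME buffer (pH 7.4) and incubated with 3 nM [3H]WIN55,212-2 in TME plus 0.5% fatty-acid-free BSA for 1 h at 30 °C. Bound label was filtered on PEI-soaked GF/B, washed with ice-cold buffer containing 0.1% BSA, and counted by scintillation. IC50 values are from single determinations.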

[2] = Selectivity for Sprague-Dawley rat CB1 receptor over human recombinant CB2 receptor
Procedure, shortened: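 Selectivity is the ratio of the hCB2 IC50 to the rCB1 IC50. The hCB2 IC50 came from CHO-K1 membrane displacement of [3H]WIN55,212-2, and the rCB1 IC50 from rat cerebellar membrane binding. Both binding assays ran 1 h at 30 °C with filtration and scintillation counting.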

Cannabinoid receptor 1 [3] = molecular target: Cannabinoid receptor 1 (Homo sapiens, UniProt P21554); experiment: Inverse agonist activity at human recombinant CB1 receptor expressed in CHO cells by luciferase reporter gene assay; format: functional, cell-based
Sequence of Cannabinoid receptor 1 (Homo sapiens, UniProt P21554) (P21554 whole entry): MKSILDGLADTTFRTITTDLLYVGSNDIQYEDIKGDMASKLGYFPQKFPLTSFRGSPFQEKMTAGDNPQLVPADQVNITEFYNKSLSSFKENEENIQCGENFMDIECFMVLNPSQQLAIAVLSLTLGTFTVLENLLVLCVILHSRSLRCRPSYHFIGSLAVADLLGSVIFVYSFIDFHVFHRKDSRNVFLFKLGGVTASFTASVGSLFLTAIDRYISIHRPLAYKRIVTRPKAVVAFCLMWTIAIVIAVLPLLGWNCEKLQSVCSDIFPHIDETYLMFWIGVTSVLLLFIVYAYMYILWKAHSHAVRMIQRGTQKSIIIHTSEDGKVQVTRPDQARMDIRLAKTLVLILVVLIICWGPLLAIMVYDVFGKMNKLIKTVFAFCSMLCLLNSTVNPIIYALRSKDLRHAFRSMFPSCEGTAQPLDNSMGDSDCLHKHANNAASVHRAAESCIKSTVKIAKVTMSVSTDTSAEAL

Sequence of Cannabinoid receptor 2 (P34972 whole entry): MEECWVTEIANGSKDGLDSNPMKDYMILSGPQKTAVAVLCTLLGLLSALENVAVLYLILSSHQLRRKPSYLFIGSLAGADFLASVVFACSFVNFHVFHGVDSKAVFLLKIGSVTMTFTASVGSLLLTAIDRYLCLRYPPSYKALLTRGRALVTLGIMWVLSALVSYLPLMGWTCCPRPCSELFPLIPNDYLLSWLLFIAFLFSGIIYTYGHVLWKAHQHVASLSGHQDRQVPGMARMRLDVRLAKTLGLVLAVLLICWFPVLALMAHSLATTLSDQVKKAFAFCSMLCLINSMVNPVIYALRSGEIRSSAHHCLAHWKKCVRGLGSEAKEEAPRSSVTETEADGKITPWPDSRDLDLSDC
Sequence of Cannabinoid receptor 1 (Rattus norvegicus, UniProt P20272) (P20272 whole entry): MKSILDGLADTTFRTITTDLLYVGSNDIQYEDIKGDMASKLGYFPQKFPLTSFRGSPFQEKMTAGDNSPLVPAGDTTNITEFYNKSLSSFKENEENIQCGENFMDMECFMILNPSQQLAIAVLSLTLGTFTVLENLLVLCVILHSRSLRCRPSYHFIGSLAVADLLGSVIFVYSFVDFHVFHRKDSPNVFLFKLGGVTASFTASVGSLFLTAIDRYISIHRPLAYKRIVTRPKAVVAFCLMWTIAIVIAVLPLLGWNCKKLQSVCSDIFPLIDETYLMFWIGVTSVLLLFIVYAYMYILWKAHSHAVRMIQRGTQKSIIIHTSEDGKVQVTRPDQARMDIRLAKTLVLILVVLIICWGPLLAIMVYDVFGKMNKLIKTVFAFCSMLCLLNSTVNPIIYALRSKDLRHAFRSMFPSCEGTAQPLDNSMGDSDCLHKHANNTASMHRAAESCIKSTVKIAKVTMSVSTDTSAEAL

IC50 (Cannabinoid receptor 1 [1]) [nM]	IC50 (Cannabinoid receptor 2) [nM]	Ratio IC50 [2]	IC50 (Cannabinoid receptor 1 [3]) [nM]	Structure (SMILES)
1.1	1790	1630	2.51	CC(NC(=O)c1nn(-c2ccccc2Cl)c(-c2ccc(Br)cc2)c1Cn1cncn1)c1ccc(Br)cc1 (configuration not stated)
2.28	296	130	–	O=C(c1nn(-c2ccccc2Cl)c(-c2ccc(Br)cc2)c1Cn1cncn1)N1CCN(c2cccc(Cl)c2)CC1
2.22	582	262	–	O=C(c1nn(-c2ccccc2Cl)c(-c2ccc(Br)cc2)c1Cn1cncn1)N1CCN(c2cccc(Cl)c2Cl)CC1
2.2	2420	1100	–	CC(NC(=O)c1nn(-c2ccccc2Cl)c(-c2ccc(Br)cc2)c1Cn1cncn1)c1ccc(Cl)cc1Cl (configuration not stated)
1.98	3200	1620	–	O=C(NC1(c2ccccc2)CC1)c1nn(-c2ccccc2Cl)c(-c2ccc(Br)cc2)c1Cn1cncn1
27.7	–	–	–	O=C(c1nn(-c2ccc(Cl)cc2Cl)c(-c2ccc(Br)cc2)c1Cn1cncn1)N1CCN(c2ncccn2)CC1
14.2	–	–	–	C[C@H]1CC[C@H](NC(=O)c2nn(-c3ccc(Cl)cc3Cl)c(-c3ccc(Cl)cc3)c2Cn2cncn2)CC1
14.1	–	–	–	O=C(NCc1ccccc1)c1nn(-c2ccccc2Cl)c(-c2ccc(Cl)cc2)c1Cn1cncn1
12.9	–	–	–	C[C@H]1CCCC[C@@H]1NC(=O)c1nn(-c2ccc(Cl)cc2Cl)c(-c2ccc(Cl)cc2)c1Cn1cncn1

Continued, compound first:

Structure (SMILES)	IC50 (Cannabinoid receptor 1 [1]) [nM]	IC50 (Cannabinoid receptor 2) [nM]	Ratio IC50 [2]	IC50 (Cannabinoid receptor 1 [3]) [nM]
O=C(NC1CCCCC1)c1nn(-c2ccccc2Cl)c(-c2ccc(Br)cc2)c1Cn1cncn1	1.6	4060	2540	–
CC(NC(=O)c1nn(-c2ccccc2Cl)c(-c2ccc(Cl)cc2)c1Cn1cncn1)c1ccc(Cl)cc1Cl (configuration not stated)	2	3330	1660	–
CC(NC(=O)c1nn(-c2ccccc2Cl)c(-c2ccc(Cl)cc2)c1Cn1cncn1)c1ccc(Br)cc1 (configuration not stated)	1.8	3510	1950	–
O=C(NC1(c2ccc(Cl)cc2)CC1)c1nn(-c2ccccc2Cl)c(-c2ccc(Br)cc2)c1Cn1cncn1	1.7	2570	1510	–
CC(NC(=O)c1nn(-c2ccccc2Cl)c(-c2ccc(Br)cc2)c1Cn1cncn1)C(C)(C)C (configuration not stated)	6	–	–	–
Cc1cccc(N2CCN(C(=O)c3nn(-c4ccccc4Cl)c(-c4ccc(Br)cc4)c3Cn3cncn3)CC2)c1C	2.07	547	264	–
O=C(NC1(C(F)(F)F)CC1)c1nn(-c2ccc(Cl)cc2Cl)c(-c2ccc(Cl)cc2)c1Cn1cncn1	4.5	–	–	–
CC(NC(=O)c1nn(-c2ccc(Cl)cc2Cl)c(-c2ccc(Br)cc2)c1Cn1cncn1)c1ccc(Br)cc1 (configuration not stated)	1.4	6480	4630	28.2
O=C(c1nn(-c2ccc(Cl)cc2Cl)c(-c2ccc(Br)cc2)c1Cn1cncn1)N1CCN(c2ccccc2)CC1	12.5	–	–	–
